Compound activity from PubChem.
Only some compounds are listed: those with a hit (about 2.7% of all), similar ones and a draw of the others.
BB579 growth dn = chemicals that inhibit yeast BB579 growth in restrictive medium (lifespan-shortening candidates); S. cerevisiae BB579 growth, OD615, 48 h; inhibition, % at 10 µM; 140,000 compounds, 0.51% hits;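 active = inhibition above a set limit, 3 SD over the mean compound inhibition, cut at about 44% in these data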
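Assay system: S. cerevisiae DeaD strain BB579 yeast. Medium: CSMM-D restrictive synthetic medium containing dextrose (glucose). Times: 4 h cell preincubation, 48 h compound exposure, 30 °C humidified. Signal: OD615 turbidity measurement. Benchmarks: positive control amphotericin B 10 µg/mL.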
SDO1 yeast rescue = compounds rescuing growth of sdo1-depleted yeast, bone marrow failure model; S. cerevisiae sdo1-depleted JHY4D growth rescue, OD600 30 h; stronger effect = higher value; pdr5 snq2 efflux-pump mutant strain; z-score at 10 µM; 140,000 compounds, 0.21% hits;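 active = z-score above 3 at both the 24 hr and the 30 hr optical density reads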
Yeast lifespan up = extends the lifespan of yeast | S. cerevisiae growth with nicotinamide, OD615; deaD strain in restrictive glucose medium | inhibition of the nicotinamide effect, % at 10 µM | 130,000 compounds, 0.68% hits | AID 775;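 active = inhibition above a set limit, placed 3 SD over the median of all compounds, cut at about 26% in these data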
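Assay system: engineered S. cerevisiae DeaD replicative-lifespan strain, galactose-grown log-phase cells; Buffer or medium: CSMM-D glucose medium, restrictive; Probe or stimulus: nicotinamide 1.5 mM; Compound: single dose 10 µM compound, 0.25% DMSO; Schedule: 4 h preincubation then 48 h treatment at 30 °C; Technique: OD615 measurement.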
RAM network inh = inhibitors of the yeast RAM network; S. cerevisiae dse1pr::URA3 reporter, 5-FOA growth OD615, 2 d; analog-sensitive cbk1-as2 kinase mutant strain; inhibition, % at 50 µM; 190,000 compounds, 1.8% hits; AID 868;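 active = inhibition above a set limit, 3 SD over mean compound inhibition, cut at about 8.4% in these data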;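 also: inhibition rescues growth on 5-FOA so higher OD means more RAM inhibition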
RAM 5-FOA = RAM network inhibitors in efflux-deficient yeast; shares compounds with RAM network inh; S. cerevisiae efflux-deficient reporter strain, 5-FOA growth OD615, 2 days; max inhibition, %; 1,200 tested, under 10 active; call rule not given here
Of the large screens only hits and unclear results are named; the others gave an inactive call (follow-up assays come after a bar, where shown).

CCC(C)c1ccc(NC(=S)NCc2ccccc2OC)cc1 (stereo not drawn)	RAM network inh 11.5 (no result: BB579 growth dn, SDO1 yeast rescue, Yeast lifespan up) | RAM 5-FOA inactive
CCC(C)NC(=O)c1ccccc1NC(=O)c1ccc(CSc2ccccc2)cc1 (stereo not drawn)	RAM network inh 20.1 | RAM 5-FOA inactive
CCOc1cc(S(=O)(=O)Nc2ccccc2CC)ccc1Cl	none
COc1ccc(C(=O)Nc2cc(OCc3ccccc3)c(Cl)cc2Cl)cc1	RAM network inh 14.8 | RAM 5-FOA inactive
O=C(O)Cc1cc(I)c(Oc2ccc(O)c(I)c2)c(I)c1	BB579 growth dn 66.2, Yeast lifespan up 31.2, RAM network inh 17.3 | RAM 5-FOA inactive
O=C(NCc1cccs1)C(=O)NCC(c1ccco1)N1CCN(c2ccccc2)CC1 (stereo not drawn)	none (no result: BB579 growth dn, SDO1 yeast rescue, Yeast lifespan up)
CCOc1ccc(/C=C/C(=O)NCCc2ccc(OC)c(OC)c2)cc1	none
CCCCCCN1C=C/C(=C\C=C(C#N)C#N)c2ccccc21	RAM network inh 16.7 | RAM 5-FOA inactive
O=C(CC1SC(=O)N(c2ccccc2)C1=O)Nc1ccccc1 (stereo not drawn)	none
O=C(O)CSCC(=O)c1ccccc1	none
CCc1cc(-c2n[nH]c(CCC(=O)O)c2-c2nc3ccccc3n2C)c(O)cc1O	none (no result: BB579 growth dn, SDO1 yeast rescue, Yeast lifespan up)
CC(C)C(c1nnnn1Cc1ccccc1)N(Cc1ccco1)Cc1cccs1 (stereo not drawn)	RAM network inh 13.2 | RAM 5-FOA inactive
Cc1ccc(C(=O)NCC(=O)OCC(=O)Nc2cc(C)c(C)cc2[N+](=O)[O-])cc1	none
COC(=O)c1cc(F)c(-n2cncn2)c(F)c1	none
Cc1sc2nc(SCc3ccccc3)n(Cc3ccco3)c(=O)c2c1C	RAM network inh 13.2 | RAM 5-FOA inactive
CCC(=O)N(CCCN(C)C)c1nc(-c2cc(OC)ccc2OC)cs1	none
O=C1OCCC1Sc1nnc(-c2ccco2)n1-c1ccccc1 (stereo not drawn)	none (no result: BB579 growth dn, SDO1 yeast rescue, Yeast lifespan up)
CCOC(=O)c1c(NC(=S)Nc2ccc(OC)cc2)sc2c1CCCCC2	RAM network inh 15.0 | RAM 5-FOA inactive
COC(=O)c1cc2occc2n1Cc1nc(-c2ccc(Cl)cc2)oc1C	none
COc1ccccc1NS(=O)(=O)c1cccc(C(=O)N/N=C/c2c(C)nn(-c3ccccc3)c2N2CCCC2)c1	none
COC(=O)c1sc(S(=O)(=O)Nc2ccc3cn[nH]c3c2)c(C(=O)OC)c1C	none
Cc1ccc(NC(=O)COC(=O)COc2ccc(Cl)cc2C)c([N+](=O)[O-])c1	RAM network inh 11.6 | RAM 5-FOA inactive
C=CCOC(=O)C1=C(C)NC(C)=C(C(=O)OCC=C)C1/C=C/c1ccccc1	RAM network inh 15.1 | RAM 5-FOA inactive
CCCNC(=O)c1ccccc1NC(=O)c1ccc(CSc2ccccc2)cc1	RAM network inh 12.7 | RAM 5-FOA inactive
COc1ccc(N2CCN(C(=O)C(Cc3ccccc3)n3cccc3)CC2)cc1 (stereo not drawn)	none
Cc1c(C(=O)N2CCc3ccccc3C2)oc2ccc(S(=O)(=O)N3CC(C)CC(C)C3)cc12 (stereo not drawn)	RAM network inh 11.7 | RAM 5-FOA inactive
Cc1ccc2sc(NC(=O)c3ccc(N4C(=O)CCC4=O)cc3)nc2c1C	RAM network inh 16.5 | RAM 5-FOA inactive
O=C(CSc1nc2c(cnn2-c2ccccc2)c(=O)[nH]1)N1N=C(c2cccs2)CC1c1ccc(F)cc1 (stereo not drawn)	RAM network inh 12.5 | RAM 5-FOA inactive
COc1ccc(Cn2nnnc2C(C(C)C)N(Cc2ccco2)Cc2cccs2)cc1 (stereo not drawn)	RAM network inh 12.1 | RAM 5-FOA inactive
COc1cccc(/C(O)=C/C(=O)C(=O)Nc2ccc(S(=O)(=O)NC(C)=O)cc2)c1	none
Cc1ccc(-n2c(=O)cc(N3CC(C)OC(C)C3)[nH]c2=O)cc1 (stereo not drawn)	none (no result: BB579 growth dn, SDO1 yeast rescue, Yeast lifespan up)
O=C1CCC(/C=C/c2ccccc2)=NN1Cc1ccccc1Cl	RAM network inh 23.1 | RAM 5-FOA inactive
N#Cc1c(Nc2ccccc2)sc(C(=O)c2ccccc2)c1N	none
CCOC(=O)c1sc(NC(=O)CSc2nnc(-c3ccc(OC)cc3)n2CCOC)nc1C	RAM network inh 12.4 | RAM 5-FOA inactive
CCOc1cc(NC(=O)c2ccccn2)c(OCC)cc1NC(=O)c1ccc(C)cc1	RAM network inh 12.0 (no result: BB579 growth dn, SDO1 yeast rescue, Yeast lifespan up) | RAM 5-FOA inactive
COc1ccc(C(=O)Nc2cc(OC)c(Cl)cc2Cl)cc1	none (no result: BB579 growth dn, SDO1 yeast rescue, Yeast lifespan up)
CCOc1cc(NC(=O)C2CCCCC2)c(OCC)cc1NC(=O)c1ccccn1	none (no result: BB579 growth dn, SDO1 yeast rescue, Yeast lifespan up)
COc1ccc(CCNC(=O)c2ccc(-c3ccc([N+](=O)[O-])cc3)o2)cc1OC	RAM network inh 11.4 | RAM 5-FOA inactive
CC(CCc1ccccc1)NC(=O)CNC(=S)N(Cc1cccs1)C1CCCC1 (stereo not drawn)	RAM network inh 11.9 (no result: BB579 growth dn, SDO1 yeast rescue, Yeast lifespan up) | RAM 5-FOA inactive
